Data reported in ChEMBL document CHEMBL4715682, “Potent trifluoromethoxy, trifluoromethylsulfonyl, trifluoromethylthio and pentafluorosulfanyl containing (1,3,4-oxadiazol-2-yl)benzamides against drug-resistant Gram-positive bacteria” (RSC Med Chem, 2020).
Converted amounts (≈) assume the structure as drawn. The source made the active and inactive calls. The calls are words filed in the database; no cut-off is given here.

Legend:
[1] = test system: Staphylococcus aureus; test: Antibacterial activity against methicillin-resistant Staphylococcus aureus NRS483 assessed as inhibition of visible bacterial growth incubated for 18 to 20 hrs by CLSI method; assay type: functional; details: time 18-20 hrs
Outline: (§1)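 CLSI broth microdilution. Strains grown aerobically overnight on tryptic soy agar at 37 °C, adjusted to 0.5 McFarland and diluted in cation-adjusted Mueller–Hinton broth to about 5×10^5 CFU/mL. Compounds and control drugs serially diluted across the plate. Incubated aerobically at 37 °C for 18-20 h. MIC is the lowest concentration with no visible growth.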

[2] = test system: Streptococcus pneumoniae; test: Antibacterial activity against […] Streptococcus pneumoniae ATCC 700677 assessed as inhibition of visible bacterial growth incubated for 18 to 20 hrs by CLSI method; assay type: functional; details: time 18-20 hrs; outline: as §1
[3] = test system: Staphylococcus aureus; test: Synergistic antibacterial activity against methicillin-resistant Staphylococcus aureus ATCC 33592 assessed as fractional inhibitory concentration index in presence of Vancomycin; assay type: functional
[4] = test system: Listeria monocytogenes; test: Antibacterial activity against Listeria monocytogenes ATCC 19111 assessed as inhibition of visible bacterial growth incubated for 18 to 20 hrs by CLSI method; assay type: functional; details: time 18-20 hrs
Outline: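 Broth microdilution per CLSI. Strains grown aerobically overnight on TSA at 37 °C, suspended to 0.5 McFarland, diluted in CAMHB to about 5×10^5 CFU/mL. Agents serially diluted across plate; aerobic incubation 37 °C for 18-20 h. MIC = lowest concentration completely preventing visible growth.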

[5] = test system: Staphylococcus aureus; test: Antibacterial activity against methicillin-resistant Staphylococcus aureus ATCC 33592 assessed as inhibition of visible bacterial growth incubated for 18 to 20 hrs by CLSI method; assay type: functional; details: time 18-20 hrs; outline: as §1
[6] = test system: Staphylococcus aureus; test: Synergistic antibacterial activity against methicillin-resistant Staphylococcus aureus ATCC 33592 assessed as fractional inhibitory concentration index in presence of linezolid by checkerboard assay; assay type: functional
[7] = Hemolytic activity in human RBC at 32 ug/ml incubated for 60 mins relative to control; assay type: ADME, cell-based, Erythrocyte; details: red blood cells (erythrocytes), at 32 µg/mL, read-out: Activity
Outline: (§2)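 Single-donor human erythrocytes as a 5% v/v suspension in PBS. Compounds serially diluted in PBS, in triplicate, and incubated with RBCs at 37 °C for 60 min. PBS served as the negative control and Triton-X as the positive control. Samples spun at 4,000 rpm for 5 min and supernatant absorbance read at 540 nm. Percent hemolysis = 100×(sample−negative)/(positive−negative).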

[8] = test system: Pseudomonas aeruginosa; test: Antibacterial activity against Pseudomonas aeruginosa ATCC 27853 assessed as inhibition of visible bacterial growth at 16 ug/ml incubated for 18 to 20 hrs by CLSI method; assay type: functional, organism-based; details: dose 16.0 µg/ml, time 18-20 hrs; outline: as §1
[9] = test system: Acinetobacter baumannii; test: Antibacterial activity against Acinetobacter baumannii ATCC 19606 RW4 assessed as inhibition of visible bacterial growth at 16 ug/ml incubated for 18 to 20 hrs by CLSI method; assay type: functional, organism-based; details: ATCC 19606 = CIP 70.34 = JCM 6841 RW4, dose 16.0 µg/ml, time 18-20 hrs; outline: as §1
[10] = test system: Streptococcus pneumoniae; test: Antibacterial activity against cephalosporin-resistant Streptococcus pneumoniae ATCC 51916 assessed as inhibition of visible bacterial growth incubated for 18 to 20 hrs by CLSI method; assay type: functional; details: time 18-20 hrs; outline: as §1
[11] = test system: Staphylococcus aureus; test: Antibacterial activity against methicillin-resistant Staphylococcus aureus USA400 infected in mouse J774 cells assessed as log reduction in intracellular growth at 8 ug/ml incubated for 18 to 22 hrs; assay type: functional; details: dose 8 µg/ml; time 18-22 hrs
Outline: (§3)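 J774 murine macrophages grown in DMEM with 10% FBS at 37 °C, 5% CO2. Cells infected with MRSA USA400 at MOI about 10:1 for 1 h, then washed with gentamicin to remove extracellular bacteria. Agents added at 8 or 16 μg/mL in triplicate, with DMSO vehicle control, for 24 h. Cells lysed with 0.1% Triton-X, lysates plated on tryptic soy agar, and CFU counted after 18-22 h at 37 °C. Analysed by two-way ANOVA with Dunnett's test.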

[12] = test system: Staphylococcus aureus; test: Synergistic antibacterial activity against methicillin-resistant Staphylococcus aureus ATCC 33592 assessed as fractional inhibitory concentration index in presence of daptomycin by checkerboard assay; assay type: functional
[13] = test system: Escherichia coli; test: Antibacterial activity against Escherichia coli ATCC 25404 assessed as inhibition of visible bacterial growth at 16 ug/ml incubated for 18 to 20 hrs by CLSI method; assay type: functional, organism-based; details: B ATCC 25404, dose 16.0 µg/ml, time 18-20 hrs; outline: as §1
[14] = test system: Staphylococcus aureus; test: Antibacterial activity against methicillin-resistant Staphylococcus aureus USA400 infected in mouse J774 cells assessed as log reduction in intracellular growth at 16 ug/ml incubated for 18 to 22 hrs; assay type: functional; details: dose 16 µg/ml; time 18-22 hrs; outline: as §3
[15] = test system: Staphylococcus aureus; test: Antibacterial activity against methicillin-resistant Staphylococcus aureus NRS385 assessed as inhibition of visible bacterial growth incubated for 18 to 20 hrs by CLSI method; assay type: functional; details: time 18-20 hrs; outline: as §1
[16] = test system: Enterococcus faecalis; test: Antibacterial activity against vancomycin- resistant Enterococcus faecalis ATCC 51299 assessed as inhibition of visible bacterial growth incubated for 18 to 20 hrs by CLSI method; assay type: functional; details: time 18-20 hrs; outline: as §1
[17] = Hemolytic activity in human RBC at 64 ug/ml incubated for 60 mins relative to control; assay type: ADME, cell-based, Erythrocyte; details: red blood cells (erythrocytes), at 64 µg/mL, read-out: Activity; outline: as §2
[18] = test system: Staphylococcus aureus; test: Antibacterial activity against vancomycin-resistant Staphylococcus aureus 12 assessed as inhibition of visible bacterial growth incubated for 18 to 20 hrs by CLSI method; assay type: functional; details: time 18-20 hrs; outline: as §1
[19] = test system: Staphylococcus aureus; test: Antibacterial activity against vancomycin-resistant Staphylococcus aureus 10 assessed as inhibition of visible bacterial growth incubated for 18 to 20 hrs by CLSI method; assay type: functional; details: time 18-20 hrs; outline: as §1
[20] = test system: Staphylococcus aureus; test: Antibacterial activity against methicillin-resistant Staphylococcus aureus NRS484 assessed as inhibition of visible bacterial growth incubated for 18 to 20 hrs by CLSI method; assay type: functional; details: time 18-20 hrs; outline: as §1
[21] = test system: Staphylococcus aureus; test: Antibacterial activity against methicillin-sensitive Staphylococcus aureus NRS 107 assessed as inhibition of visible bacterial growth incubated for 18 to 20 hrs by CLSI method; assay type: functional; details: time 18-20 hrs; outline: as §1
[22] = test system: Staphylococcus aureus; test: Antibacterial activity against methicillin-resistant Staphylococcus aureus NRS386 assessed as inhibition of visible bacterial growth incubated for 18 to 20 hrs by CLSI method; assay type: functional; details: time 18-20 hrs; outline: as §1
[23] = test system: Enterococcus faecalis; test: Antibacterial activity against vancomycin- resistant Enterococcus faecalis ATCC 700221 assessed as inhibition of visible bacterial growth incubated for 18 to 20 hrs by CLSI method; assay type: functional; details: time 18-20 hrs; outline: as §1
[24] = test system: Staphylococcus aureus; test: Antibacterial activity against methicillin-resistant Staphylococcus aureus NRS387 assessed as inhibition of visible bacterial growth incubated for 18 to 20 hrs by CLSI method; assay type: functional; details: time 18-20 hrs; outline: as §1
[25] = test system: Staphylococcus aureus; test: Antibacterial activity against methicillin-resistant Staphylococcus aureus NRS384 assessed as inhibition of visible bacterial growth incubated for 18 to 20 hrs by CLSI method; assay type: functional; details: time 18-20 hrs; outline: as §1
[26] = test system: Staphylococcus aureus; test: Antibacterial activity against Staphylococcus aureus ATCC 25923 assessed as inhibition of visible bacterial growth incubated for 18 to 20 hrs by CLSI method; assay type: functional; details: time 18-20 hrs; outline: as §1
[27] = test system: Staphylococcus aureus; test: Antibacterial activity against methicillin-resistant Staphylococcus aureus NRS382 assessed as inhibition of visible bacterial growth incubated for 18 to 20 hrs by CLSI method; assay type: functional; details: time 18-20 hrs; outline: as §1
[28] = test system: Staphylococcus aureus; test: Synergistic antibacterial activity against methicillin-resistant Staphylococcus aureus ATCC 33592 assessed as fractional inhibitory concentration index in presence of methicillin by checkerboard assay; assay type: functional

SMILES: O=C(Nc1nnc(-c2cccs2)o1)c1ccc(S(=O)(=O)C(F)(F)F)cc1
- MIC [1]: 4 µg/mL (≈ 9.92 µM)
- MIC [2]: 1 µg/mL (≈ 2.48 µM)
- fractional inhibitory concentration index (FICI) [3]: 1.03
- MIC [4]: 2 µg/mL (≈ 4.96 µM)
- MIC [5]: 0.5 µg/mL (≈ 1.24 µM)
- fractional inhibitory concentration index (FICI) [6]: 1.03
- hemolysis at 1 h, 32 ug/ml [7]: 23%
- inhibition [8]: inactive
- inhibition [9]: inactive
- MIC [10]: 2 µg/mL (≈ 4.96 µM)
- Activity [11]: 0.5 log10CFU/ml
- fractional inhibitory concentration index (FICI) [12]: 0.63
- inhibition [13]: inactive
- Activity [14]: 0.6 log10CFU/ml
- MIC [15]: 8 µg/mL (≈ 19.8 µM)
- MIC [16]: 4 µg/mL (≈ 9.92 µM)
- hemolysis at 1 h, 64 ug/ml [17]: 35%
- MIC [18]: 8 µg/mL (≈ 19.8 µM)
- MIC [19]: 4 µg/mL (≈ 9.92 µM)
- MIC [20]: 4 µg/mL (≈ 9.92 µM)
- MIC [21]: 4 µg/mL (≈ 9.92 µM)
- MIC [22]: 4 µg/mL (≈ 9.92 µM)
- MIC [23]: 4 µg/mL (≈ 9.92 µM)
- MIC [24]: 4 µg/mL (≈ 9.92 µM)
- MIC [25]: 4 µg/mL (≈ 9.92 µM)
- MIC [26]: 0.5 µg/mL (≈ 1.24 µM)
- MIC [27]: 8 µg/mL (≈ 19.8 µM)
- fractional inhibitory concentration index (FICI) [28]: 0.53
